Published values of several laboratories.
Lines come from different studies, so protocols differ.
Target: Mitotic checkpoint serine/threonine-protein kinase BUB1 (BUB1, Homo sapiens, UniProt O43683)

SMILES | assay | conditions | remaining binding [%]
O=C(NCCCN1CCOCC1)c1ccc(Nc2nccc(-c3cc4ccccc4s3)n2)cc1 | binding, competition with immobilised ligand | 1 µM | 72
CN(C)CC#Cc1ccc(OCCCc2sc(N3CCc4cccc(C(=O)Nc5nc6ccccc6s5)c4C3)nc2C(=O)O)c(F)c1 | cell-free assay, competition with immobilised ligand | 1 µM | 81
N[C@H]1CCN(c2nccc(-c3cnn4ncccc34)n2)C1 | binding | 1 µM | 97
CNCc1ccccc1-c1csc([C@@H](C)Nc2nc(C)nc3cc(OC)c(OC)cc23)c1 | cell-free assay, competition with immobilised ligand | 1 µM | 100
O=C(c1ccc(Nc2ncc(Cl)c(-c3cc4ccccc4s3)n2)cc1)N1CCC(N2CCCC2)CC1 | binding, competition with immobilised ligand | 1 µM | 53
CN(C)c1nccc(-c2cnn3ncccc23)n1 | binding | 1 µM | 74
O=C(NCC1CCOCC1)c1n[nH]cc1NC(=O)c1c(F)cccc1F | binding, competition with immobilised ligand | 1 µM | 71
COc1cnc(Nc2cccc(S(N)(=O)=O)c2)nc1N1CCN(c2ccccc2)C(=O)C1 | binding, competition with immobilised ligand | 1 µM | 79
O=C(N1CCS(=O)(=O)CC1)N1C[C@H](c2ccc(OC(F)(F)F)cc2)C[C@H](c2nc(C3CC3)no2)C1 | cell-free assay, competition with immobilised ligand | 1 µM | 100
F[C@@H]1CCN(c2nccc(-c3cnn4ncccc34)n2)C1 | binding | 1 µM | 72
COc1cc(-c2cn(C3CCc4c(F)cccc4N(CC(F)(F)F)C3=O)nn2)ccc1-n1cnc(C)c1 (stereo not shown) | cell-free assay, competition with immobilised ligand | 1 µM | 100
Cc1cnn2ncc(-c3ccnc(N(C)C)n3)c2c1 | binding | 1 µM | 63
CCN1CCN(Cc2ccc(C(=O)Nc3ccc(C)c(Oc4ccc5c(c4)CC(=O)N5)c3)cc2C(F)(F)F)CC1 | binding, competition with immobilised ligand | 1 µM | 100
Nc1ncc2c(n1)-c1c([nH]c3ccc(C#CC4CC4)cc13)CCCC2 | binding, competition with immobilised ligand | 1 µM | 78
CC(=O)C1=C(C)N(c2cccc(C(F)(F)F)c2)C(=O)N[C@@H]1c1ccc(C#N)nc1 | cell-free assay, competition with immobilised ligand | 1 µM | 100
CC1CCCN1c1nccc(-c2cnn3ncccc23)n1 (stereo not shown) | binding | 1 µM | 100
Cc1cnc(Nc2ccc(C(=O)N3CCC(N4CCCC4)CC3)cc2)nc1-c1cc2ccccc2s1 | binding, competition with immobilised ligand | 1 µM | 39
CCc1ccccc1C(=O)Nc1n[nH]c2c(C)c(F)c(C3C(C#N)=C(C)N(C)C(C)=C3C#N)cc12 | cell-free assay, competition with immobilised ligand | 1 µM | 100
CN(C)c1ncc(F)c(-c2cnn3ncccc23)n1 | binding | 1 µM | 100
CS(=O)(=O)N1CCCC(NC(=O)[C@H](CCC2CCCCC2)NC(=O)c2ccc(CNc3ncnc4c3nnn4-c3ccccc3)cc2)C1 (stereo partly shown) | cell-free assay, competition with immobilised ligand | 0.1 µM | 100
C[C@H]1CCN(c2nccc(-c3cnn4ncccc34)n2)C1 | binding | 1 µM | 52
C=CC(=O)N1CCC(C(=O)NCC(=O)N2CCN(c3nc(-c4cnc(N)nc4C(F)F)nc(N4CCOCC4)n3)CC2)CC1 | binding, competition with immobilised ligand | 1 µM | 77
